Source: ChEMBL document CHEMBL1821616, “New insights into the structural requirements for pro-apoptotic agents based on 2,4-diaminoquinazoline, 2,4-diaminopyrido[2,3-d]pyrimidine and 2,4-diaminopyrimidine derivatives” (Eur J Med Chem, 2011)
Activity calls are given as the source filed them. The calls are words filed in the database; no cut-off is given here.

Legend:
MDA-MB-231 [1] = assay: Cytotoxicity against human MDA-MB-231 cells after 72 hrs by neutral red dye assay; type: functional, cell-based; conditions: MDA-MB-231, 72 h
Procedure, shortened: (§1)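 Human tumour cells were grown as monolayers with 10% FBS and penicillin/streptomycin at 37 °C in 5% CO2 (HT-29 and T-24 in McCoy's, MDA-MB-231 in Leibovitz). They were exposed to compound in DMSO (≤0.5% v/v final) at screening concentrations of 20 and 100 μM for 72 h and read by neutral red uptake. Survival is relative to cells given DMSO only, in triplicate.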

HT-29 [2] = assay: Cytotoxicity against human HT-29 cells assessed as cell survival at 100 uM after 72 hrs by neutral red dye assay; type: functional; conditions: HT-29, 72 h, read-out: Survival
Procedure, shortened: (§2)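 HT-29 and T-24 cells were grown in McCoy's medium and MDA-MB-231 in Leibovitz, each with 10% FBS plus penicillin/streptomycin, as monolayers at 37 °C in 5% CO2. Compounds in DMSO (≤0.5% v/v final) were applied for 72 h. Survival was read by neutral red uptake against 0.5% DMSO-treated cells, as the mean of triplicates.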

T-24 [3] = assay: Cytotoxicity against human T24 cells after 72 hrs by neutral red dye assay; type: functional, cell-based; conditions: T-24, 72 h; procedure, shortened: as §1
MDA-MB-231 [4] = assay: Cytotoxicity against human MDA-MB-231 cells assessed as cell survival at 100 uM after 72 hrs by neutral red dye assay; type: functional; conditions: MDA-MB-231, 72 h, read-out: Survival; procedure, shortened: as §2
T-24 [5] = assay: Induction of apoptosis in human T24 cells assessed as caspase3 activation at IC50 after 48 hrs by FACS analysis relative to control; type: functional
Procedure, shortened: (§3)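 Active caspase-3 was detected by flow cytometry with a FITC anti-active-caspase-3 antibody kit, with readings at 14, 24 and 48 h. Treated cells were compared with untreated control cells. Results are scored as (+) for an increase of about 50% and (++) for a larger rise.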

MDA-MB-231 [6] = assay: Induction of apoptosis in human MDA-MB-231 cells assessed as DNA fragmentation after 24 hrs by ELISA relative to control; type: functional
Procedure, shortened: (§4)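 DNA fragmentation was measured with the Cell Death Detection ELISA Plus kit after treatment of cultured tumour cells. The signal is expressed relative to untreated control cultures, which are set to 1.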

HT-29 [7] = assay: Induction of apoptosis in human HT-29 cells assessed as DNA fragmentation after 48 hrs by ELISA relative to control; type: functional; procedure, shortened: as §4
HT-29 [8] = assay: Cytotoxicity against human HT-29 cells after 72 hrs by neutral red dye assay; type: functional, cell-based; conditions: HT-29, 72 h; procedure, shortened: as §1
T-24 [9] = assay: Cytotoxicity against human T24 cells assessed as cell survival at 100 uM after 72 hrs by neutral red dye assay; type: functional; conditions: T-24, 72 h, read-out: Survival; procedure, shortened: as §2
[10] = Cytotoxicity against human CRL8799 cells assessed as cell survival at 20 to 100 uM after 72 hrs by neutral red dye assay; type: cell-based; conditions: read-out: Survival
Procedure, shortened: (§5)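 The non-tumoral lines were grown with 10% FBS plus penicillin/streptomycin, as monolayers at 37 °C in 5% CO2: CRL-8799 in MEG medium and CRL-11233 in BEGM. Compounds in DMSO (≤0.5% v/v final) were applied for 72 h. Survival was read by neutral red uptake against 0.5% DMSO solvent-treated controls, as the mean of triplicates.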

T-24 [11] = assay: Induction of apoptosis in human T24 cells assessed as DNA fragmentation after 48 hrs by ELISA relative to control; type: functional; procedure, shortened: as §4
[12] = Cytotoxicity against human CRL11233 cells assessed as cell survival at 20 to 100 uM after 72 hrs by neutral red dye assay; type: cell-based; conditions: read-out: Survival; procedure, shortened: as §5
HT-29 [13] = assay: Induction of apoptosis in human HT-29 cells assessed as caspase3 activation at IC50 after 48 hrs by FACS analysis relative to control; type: functional; procedure, shortened: as §3

In the case of `c1ccc(CNc2nc(NCc3ccccc3)c3ccccc3n2)cc1`, the IC50 (MDA-MB-231 [1]) is reported as 1.79 µM, the viability at 100 µM (HT-29 [2]) is reported as < 45% and the IC50 (T-24 [3]) is reported as 5.96 µM. The viability at 100 µM (MDA-MB-231 [4]) was < 45%, the Activity (T-24 [5]) was 75% and the Activity (MDA-MB-231 [6]) was “inactive”. The “fold change (FC)” value (HT-29 [7]) was 3.6, the IC50 (HT-29 [8]) was 4.72 µM and the viability at 100 µM (T-24 [9]) was < 45%. For the same compound, the viability at 72 h, up to 100 µM [10] was 89%, the Activity (T-24 [11]) was “inactive” and the viability at 72 h, up to 100 µM [12] was 100%.
For `c1ccc(CNc2nc(NCc3ccccc3)c3cccnc3n2)cc1`, the IC50 (MDA-MB-231 [1]) was 10.3 µM, the viability at 100 µM (HT-29 [2]) was < 45% and the IC50 (T-24 [3]) was 13.4 µM. For the same compound, the viability at 100 µM (MDA-MB-231 [4]) was < 45%, the Activity (T-24 [5]) was 50% and the Activity (MDA-MB-231 [6]) was “inactive”. For the same compound, the “fold change (FC)” value (HT-29 [7]) was 2.5, the IC50 (HT-29 [8]) was 11 µM and the viability at 100 µM (T-24 [9]) was < 45%. For the same compound, the viability at 72 h, up to 100 µM [10] was 85%, the “fold change (FC)” value (T-24 [11]) was 4.6 and the viability at 72 h, up to 100 µM [12] was 90%.
For `COc1ccc(CNc2nc(NCc3ccc(OC)cc3)c3cccnc3n2)cc1`, the IC50 (MDA-MB-231 [1]) was 2.9 µM, the viability at 100 µM (HT-29 [2]) was < 45% and the viability at 100 µM (MDA-MB-231 [4]) was < 45%. For the same compound, the “fold change (FC)” value (MDA-MB-231 [6]) was 1.5, the “fold change (FC)” value (HT-29 [7]) was 2.7 and the Activity (HT-29 [13]) was 50%. For the same compound, the viability at 100 µM (T-24 [9]) was < 45%, the viability at 72 h, up to 100 µM [10] was 85% and the “fold change (FC)” value (T-24 [11]) was 2.3. For the same compound, the viability at 72 h, up to 100 µM [12] was 100%.
With `Cc1ccc(CCNc2nc(NCCc3ccc(C)cc3)c3ccccc3n2)cc1` the IC50 (MDA-MB-231 [1]) was 4.65 µM, the viability at 100 µM (HT-29 [2]) was < 45% and the IC50 (T-24 [3]) was 2.17 µM. The viability at 100 µM (MDA-MB-231 [4]) was < 45%, the “fold change (FC)” value (MDA-MB-231 [6]) was 2.4 and the Activity (HT-29 [7]) was “inactive”. The IC50 (HT-29 [8]) was 1.64 µM, the Activity (HT-29 [13]) was 50% and the viability at 100 µM (T-24 [9]) was < 45%. The viability at 72 h, up to 100 µM [10] was 0%, the Activity (T-24 [11]) was “inactive” and the viability at 72 h, up to 100 µM [12] was 0%.
In the case of `CCCCCNc1nc(SC(C)C)nc2ncccc12`, the IC50 (MDA-MB-231 [1]) is reported as 5.6 µM, the viability at 100 µM (HT-29 [2]) is reported as < 45% and the IC50 (T-24 [3]) is reported as 7.9 µM. The viability at 100 µM (MDA-MB-231 [4]) was < 45%, the Activity (T-24 [5]) was 50% and the “fold change (FC)” value (MDA-MB-231 [6]) was 2.2. For the same compound, the “fold change (FC)” value (HT-29 [7]) was 4.2, the IC50 (HT-29 [8]) was 25.2 µM and the Activity (HT-29 [13]) was 75%. For the same compound, the viability at 100 µM (T-24 [9]) was < 45%, the viability at 72 h, up to 100 µM [10] was 100% and the “fold change (FC)” value (T-24 [11]) was 1.7. For the same compound, the viability at 72 h, up to 100 µM [12] was 66%.
With `c1ccc(CCNc2nc(NCCc3ccccc3)c3cccnc3n2)cc1` the IC50 (MDA-MB-231 [1]) was 1.2 µM, the viability at 100 µM (HT-29 [2]) was < 45% and the IC50 (T-24 [3]) was 8.1 µM. For the same compound, the viability at 100 µM (MDA-MB-231 [4]) was < 45%, the Activity (T-24 [5]) was 75% and the Activity (MDA-MB-231 [6]) was “inactive”. For the same compound, the “fold change (FC)” value (HT-29 [7]) was 9.2, the IC50 (HT-29 [8]) was 2.5 µM and the Activity (HT-29 [13]) was 50%. For the same compound, the viability at 100 µM (T-24 [9]) was < 45%, the viability at 72 h, up to 100 µM [10] was 0% and the “fold change (FC)” value (T-24 [11]) was 1.2. For the same compound, the viability at 72 h, up to 100 µM [12] was 0%.
In the case of `CCCCCNc1nc(SCC)nc2ncccc12`, the IC50 (MDA-MB-231 [1]) is reported as 1.3 µM, the viability at 100 µM (HT-29 [2]) is reported as < 45% and the IC50 (T-24 [3]) is reported as 4.3 µM. For the same compound, the viability at 100 µM (MDA-MB-231 [4]) was < 45%, the Activity (T-24 [5]) was 75% and the “fold change (FC)” value (MDA-MB-231 [6]) was 6.6. The “fold change (FC)” value (HT-29 [7]) was 5, the IC50 (HT-29 [8]) was 5.1 µM and the Activity (HT-29 [13]) was 50%. For the same compound, the viability at 100 µM (T-24 [9]) was < 45%, the viability at 72 h, up to 100 µM [10] was 88% and the “fold change (FC)” value (T-24 [11]) was 3.6. For the same compound, the viability at 72 h, up to 100 µM [12] was 100%.
For `c1ccc(CCCCNc2nc(NCCCCc3ccccc3)c3cccnc3n2)cc1`, the IC50 (MDA-MB-231 [1]) was 1.1 µM, the viability at 100 µM (HT-29 [2]) was < 45% and the IC50 (T-24 [3]) was 1.4 µM. For the same compound, the viability at 100 µM (MDA-MB-231 [4]) was < 45%, the Activity (MDA-MB-231 [6]) was “inactive” and the “fold change (FC)” value (HT-29 [7]) was 1.4. For the same compound, the IC50 (HT-29 [8]) was 5 µM, the Activity (HT-29 [13]) was 50% and the viability at 100 µM (T-24 [9]) was < 45%. For the same compound, the viability at 72 h, up to 100 µM [10] was 86%, the “fold change (FC)” value (T-24 [11]) was 4.6 and the viability at 72 h, up to 100 µM [12] was 82%.
With `c1ccc(CCCNc2nc(NCCCc3ccccc3)c3cccnc3n2)cc1` the IC50 (MDA-MB-231 [1]) was 5.8 µM, the viability at 100 µM (HT-29 [2]) was < 45% and the IC50 (T-24 [3]) was 13.2 µM. For the same compound, the viability at 100 µM (MDA-MB-231 [4]) was < 45%, the “fold change (FC)” value (MDA-MB-231 [6]) was 1.6 and the “fold change (FC)” value (HT-29 [7]) was 6. For the same compound, the IC50 (HT-29 [8]) was 1.7 µM, the Activity (HT-29 [13]) was 50% and the viability at 100 µM (T-24 [9]) was < 45%. For the same compound, the viability at 72 h, up to 100 µM [10] was 0%, the “fold change (FC)” value (T-24 [11]) was 3.1 and the viability at 72 h, up to 100 µM [12] was 0%.
In the case of `c1ccc(CCCCNc2nc(NCCCCc3ccccc3)c3ccccc3n2)cc1`, the IC50 (MDA-MB-231 [1]) is reported as 1.22 µM, the viability at 100 µM (HT-29 [2]) is reported as < 45% and the IC50 (T-24 [3]) is reported as 11.9 µM. For the same compound, the viability at 100 µM (MDA-MB-231 [4]) was < 45%, the Activity (T-24 [5]) was 75% and the Activity (MDA-MB-231 [6]) was “inactive”. For the same compound, the “fold change (FC)” value (HT-29 [7]) was 2, the IC50 (HT-29 [8]) was 3.78 µM and the viability at 100 µM (T-24 [9]) was < 45%. The viability at 72 h, up to 100 µM [10] was 6%, the Activity (T-24 [11]) was “inactive” and the viability at 72 h, up to 100 µM [12] was 11%.
